Measurements from different studies.
Each line is one published result; the experiments were not run side by side.
Target: Rhodopsin kinase GRK7 (GRK7, Homo sapiens, UniProt Q8WTQ7)
One construct used (Q8WTQ7 1-553): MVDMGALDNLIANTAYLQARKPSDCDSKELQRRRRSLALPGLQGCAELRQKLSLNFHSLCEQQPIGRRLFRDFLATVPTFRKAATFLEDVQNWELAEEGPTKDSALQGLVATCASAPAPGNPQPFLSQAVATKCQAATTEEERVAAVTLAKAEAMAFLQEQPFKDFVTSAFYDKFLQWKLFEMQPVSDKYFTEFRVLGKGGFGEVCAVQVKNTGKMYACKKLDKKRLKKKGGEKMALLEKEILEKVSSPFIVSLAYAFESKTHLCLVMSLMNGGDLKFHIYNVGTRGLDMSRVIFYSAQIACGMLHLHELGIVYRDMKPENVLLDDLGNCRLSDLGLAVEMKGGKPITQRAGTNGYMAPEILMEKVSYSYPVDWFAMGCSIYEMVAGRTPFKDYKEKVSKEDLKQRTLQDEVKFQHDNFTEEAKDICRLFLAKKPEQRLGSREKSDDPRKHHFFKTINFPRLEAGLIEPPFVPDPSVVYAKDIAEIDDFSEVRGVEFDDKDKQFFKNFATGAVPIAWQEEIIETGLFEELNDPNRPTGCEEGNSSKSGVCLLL

Structure (SMILES)	test	setting	endpoint	value
N#CC1(c2ccccn2)CCN(Cc2cc(C(=O)O)c(=O)n3ccccc23)CC1	cell-free assay, competition with immobilised ligand	1 µM	remaining binding	77%
Cn1cc(-c2cc(F)cc(N3CCn4c(cc5c4CCCC5)C3=O)c2CO)cc(Nc2ccc(N3CCN(C4COC4)CC3)cn2)c1=O	enzyme activity, inhibitor	0.1 µM	inhibition	2%
Nc1ncc(-c2nc(N3CCOCC3)nc(N3CCOCC3)n2)c(C(F)F)n1	binding, competition with immobilised ligand	10 µM	remaining binding	67%
O=c1[nH]c2ccccc2n1C1CCN(Cc2ccc(-c3[nH]c4cc5ncnc5cc4nc3-c3ccccc3)cc2)CC1	cell-free assay	0.5 µM	remaining signal	98.5%
Cn1cc(-c2cccc(N3CCc4c(sc5c4CC(C)(C)C5)C3=O)c2CO)cc(Nc2ccncn2)c1=O	enzyme activity, inhibitor	1 µM	inhibition	3%
CC(C)(C)c1cc(C=C(C#N)C#N)cc(Br)c1O	enzyme activity, inhibitor	0.5 µM	remaining activity	107%
Cn1cncc1[C@@](O)(COc1ccc(C#N)cc1-c1ccc(OC(F)(F)F)cc1)c1ccc(C#N)cc1	cell-free assay, competition with immobilised ligand	1 µM	remaining binding	81%
COc1ncccc1-c1cnn2ccc(N3CCN(C(=O)OC(C)C)CC3)nc12	binding, competition with immobilised ligand	1 µM	remaining binding	100%
